Gli-Sufu antag: Gli-Sufu pathway antagonists, primary screen, luciferase luminescence, Sufu-KO-LIGHT cells, uHTS; Sufu-KO-LIGHT fibroblasts, Gli luciferase reporter luminescence; inhibition, % at 5 µM; 340,000 compounds, 0.74% hits; AID 588413, 2011;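 active = inhibition above about 55%, limit read from the data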
hiPSC survival: enhancers of single-cell hiPSC survival, primary screen, ATPlite luminescence; 100% = ROCK inhibitor wells, 0% = DMSO; survival enhancement, % at 20 µM; 360,000 compounds, 0.044% hits; AID 602274, 2012; in the data active = survival enhancement above about 18%;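 also: cells exposed to compounds for 16 hours before the ATP read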
697 NFkB inh: inhibitors of PMA/ionomycin-induced NF-kB reporter, 697 cells, primary screen, B-cell NF-kB inhibitor project, cell-based, luminescence, uHTS; 697 B-cell NF-kB luciferase reporter, 16 h; inhibition, % at 4 µM; 330,000 compounds, 0.33% hits; in the data active = inhibition above about 35%
H9c2 TAG inh: inhibitors of triacylglycerol accumulation, primary screen, cell-based, uHTS, fluorescence, H9c2; H9c2 cells, Nile Red lipid (TAG) fluorescence; cells loaded with 200 µM oleic acid; inhibition, % at 12.5 µM; 230,000 compounds, 0.66% hits; AID 651582, 2012;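 active = pattern-corrected inhibition of lipid staining of at least 50% with the nuclear-stain viability signal not falling by more than 50%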
Lipid droplet: inhibitors of hepatocyte lipid droplet formation, primary screen, imaging, high-throughput imaging, BODIPY stain | AML12 mouse hepatocytes, oleate lipid droplets | inhibition, % at 6.5 µM | 240,000 compounds, 0.4% hits;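 active = lipid droplet intensity inhibited by at least 50%, with more than 500 cells counted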
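Material – mouse AML12 hepatocyte cell line, fixed after treatment · Compound dosing – one dose, 6.5 µM compound · Times – compound with oleate, overnight · Measured by – Image-based BODIPY and DAPI two-channel analysis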
Jurkat NFkB inh: inhibitors of induced NF-kB luciferase reporter, primary screen, TCR NF-kB activation inhibitor project, cell-based, luminescence, uHTS. Jurkat, PMA/ionomycin-induced NF-kB luciferase reporter. inhibition, % at 4 µM. 330,000 compounds, 0.53% hits. AID 435003, 2010; in the data active = inhibition above about 50%
Gli antag conf: Gli-SUFU pathway antagonists, confirmation, single concentration, luciferase luminescence, Sufu-KO-LIGHT cells; shares compounds with Gli-Sufu antag; Gli luciferase reporter; inhibition, % at 5 µM; 2,500 compounds, 40% hits; AID 602428, 2012;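 active = mean inhibition at 5 µM reaching about 45%, limit read from the data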
Gli cytotox: cytotoxicity in Sufu-KO-LIGHT cells, confirmation, cytotoxicity control for Gli-SUFU antagonist project, cell-based, ATP luminescence, single concentration; shares compounds with Gli-Sufu antag; cytotoxicity, % at 5 µM; 2,500 compounds, 32% hits;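 active = mean cytotoxicity at 5 µM above about 25%, limit read from the data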;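 also: cells exposed to compound overnight for roughly 16 to 18 hours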
Wnt3a counter: Wnt3a reporter signal inhibition, confirmation, counter-screen for Gli-SUFU antagonist project, Wnt-LIGHT cells, luminescence, single concentration | shares compounds with Gli-Sufu antag | Wnt3a-driven luciferase reporter | inhibition, % at 6.25 µM | 2,500 compounds, 20% hits;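 active = mean inhibition above about 25%, limit read from the data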
Large screens that a line does not name were inactive (follow-up assays come after a bar, where shown). Only some compounds are listed: those with a hit (about 1.8% of all), similar ones and a draw of the others.

O=C(c1cc(F)ccc1F)N1CCC(N2CCC(C(=O)N3CCCC3)CC2)CC1	Gli-Sufu antag 56.7 (no result: H9c2 TAG inh) | Gli antag conf inactive | Gli cytotox inactive | Wnt3a counter inactive
Cc1nc2ccc(NS(=O)(=O)c3ccc(F)c(C)c3)cc2[nH]1	Gli-Sufu antag 62 (no result: H9c2 TAG inh) | Gli antag conf 49 | Gli cytotox inactive | Wnt3a counter 27
COc1cc(-c2[nH]nc3c2C(c2ccoc2)C(C#N)=C(N)O3)cc(OC)c1OC (stereo not drawn)	none (no result: H9c2 TAG inh)
Cc1ccc2c(c1)Oc1ccc([N+](=O)[O-])cc1C(=O)N2	none
O=C(CSc1nnc(Cn2nnc3ccccc32)o1)N(Cc1ccc(Cl)cc1)c1ccccc1	Gli-Sufu antag 64 | Gli antag conf 63 | Gli cytotox 29 | Wnt3a counter inactive
O=C(Cc1ccc(F)cc1)NCCS(=O)(=O)N1CCN(c2ccccc2)CC1	Gli-Sufu antag 97.3 (no result: Lipid droplet) | Gli antag conf inactive | Gli cytotox inactive | Wnt3a counter inactive
Cc1cccc(N/C=C/c2onc(C)c2[N+](=O)[O-])c1	none | Gli antag conf inactive | Gli cytotox inactive | Wnt3a counter inactive
CC[N+]1(C)CC2CCC(C)(C1)C2(C)C (stereo not drawn)	none (no result: 697 NFkB inh, Jurkat NFkB inh)
Cc1ccc2cc(CN(CC3CCCO3)C(=S)Nc3ccccc3)c(=O)[nH]c2c1C (stereo not drawn)	Gli-Sufu antag 65 (no result: H9c2 TAG inh) | Gli antag conf 81 | Gli cytotox 33 | Wnt3a counter inactive
Cc1nc2ncccn2c1-c1csc(Nc2ccccc2)n1	none (no result: H9c2 TAG inh)
Clc1ccc(SCCOCCN2CCCCC2)cc1	Gli-Sufu antag 79 (no result: H9c2 TAG inh) | Gli antag conf inactive | Gli cytotox inactive | Wnt3a counter inactive
COc1ccc(N2C(N)=NC(N)=NC23CCCC3)cc1	none (no result: Lipid droplet)
CCOC(=O)c1c(NC(=O)COc2ncnc3ccccc23)sc(C(C)=O)c1C	Gli-Sufu antag 55 (no result: H9c2 TAG inh) | Gli antag conf inactive | Gli cytotox inactive | Wnt3a counter inactive
CN(Cc1ccc(OCC(O)CN2CCCCC2)cc1)Cc1ccnc2ccccc12 (stereo not drawn)	Gli-Sufu antag 65.3 (no result: 697 NFkB inh, Jurkat NFkB inh) | Gli antag conf 45.5 | Gli cytotox inactive | Wnt3a counter inactive
COc1ccc(Nc2nc(N3CCOCC3)nc(N3CCOCC3)n2)c(OC)c1	Gli-Sufu antag 59.4 (no result: H9c2 TAG inh) | Gli antag conf inactive | Gli cytotox inactive | Wnt3a counter inactive
COc1cc(/C=C(\C#N)C(=O)N2CCOCC2)ccc1OCc1ccccc1	none
CCOC(=O)N1CCN(C(=O)CS(=O)(=O)Cc2nc(-c3ccccc3F)oc2C)CC1	Gli-Sufu antag 57 (no result: H9c2 TAG inh) | Gli antag conf inactive | Gli cytotox 28 | Wnt3a counter inactive
CCN(CC(=O)Nc1ccc(OC)cc1)C(=O)c1ccc2c(c1)NC(=O)CS2	none (no result: Lipid droplet)
Cc1ccc(-c2c[n+](Cc3cccc(Cl)c3)c3n2CCC3)cc1	Gli-Sufu antag 79.3 | Gli antag conf 82.5 | Gli cytotox 35.8 | Wnt3a counter inactive
CS(=O)(=O)N1CCCC(C(=O)N2CCc3ccccc3C2)C1 (stereo not drawn)	none (no result: H9c2 TAG inh, Lipid droplet) | Gli antag conf inactive | Gli cytotox inactive | Wnt3a counter inactive
CCCc1cc(=O)[nH]c(SCC(=O)NC2CC2)n1	none (no result: Lipid droplet) | Gli antag conf inactive | Gli cytotox inactive | Wnt3a counter inactive
COc1ccc2cc(C(=O)Nc3ccccc3)sc(=O)c2c1OC	none
COc1ccc(CNCC(O)COc2cccc3c2OC(C)(C)C3)cc1 (stereo not drawn)	Gli-Sufu antag 60 | Gli antag conf 61 | Gli cytotox 28 | Wnt3a counter inactive
CC(=O)c1ccc(NC(=O)Nc2ccc3c(c2)N(C)C(=O)CS3)cc1	none
N#C/C(=C\c1ccc([N+](=O)[O-])o1)c1nc2ccccc2[nH]1	none (no result: hiPSC survival, H9c2 TAG inh)
CN(Cc1ccccc1)C(=O)c1nn2cccnc2c1Cl	none

Screens (PubChem BioAssay)
